M1 antagonist: antagonists of rat M1 muscarinic receptor | P08482 | CHO-M1 cells, Fluo-4 calcium, ACh EC80 antagonist mode; active compounds read low | B-score at 10 µM | 64,000 tested, 3.4% active;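 active = calcium fluorescence response, raw or row-and-column corrected B-score, differing from the plate sample mean either way at a set confidence level, mostly lower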
M1 ag: M1 muscarinic receptor agonism. 64,000 tested, 3% active. CHO-M1 cells, Fluo-4 calcium fluorescence, agonist mode; active compounds read high. B-score at 10 µM;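 active = fluorescence rise, raw or as B-score row- and column-corrected plate score, outside the 99.7% band of its plate's samples, either direction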
BAP1 inh: human BAP1 deubiquitinase inhibition | 72,000 tested, 0.48% active | Q92560 | calls only at 20 µM | recombinant BAP1, Ub-AMC hydrolysis fluorescence kinetic; active compounds read low;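 active = activity remaining at or below 50% of control, provided the compound also passes the data quality filters; inactive = the rest, including low values that fail the filters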;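 also: 100% = DMSO wells rate and 0% = substrate alone blank rate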
Target sequence (Q92560 whole entry, looked up): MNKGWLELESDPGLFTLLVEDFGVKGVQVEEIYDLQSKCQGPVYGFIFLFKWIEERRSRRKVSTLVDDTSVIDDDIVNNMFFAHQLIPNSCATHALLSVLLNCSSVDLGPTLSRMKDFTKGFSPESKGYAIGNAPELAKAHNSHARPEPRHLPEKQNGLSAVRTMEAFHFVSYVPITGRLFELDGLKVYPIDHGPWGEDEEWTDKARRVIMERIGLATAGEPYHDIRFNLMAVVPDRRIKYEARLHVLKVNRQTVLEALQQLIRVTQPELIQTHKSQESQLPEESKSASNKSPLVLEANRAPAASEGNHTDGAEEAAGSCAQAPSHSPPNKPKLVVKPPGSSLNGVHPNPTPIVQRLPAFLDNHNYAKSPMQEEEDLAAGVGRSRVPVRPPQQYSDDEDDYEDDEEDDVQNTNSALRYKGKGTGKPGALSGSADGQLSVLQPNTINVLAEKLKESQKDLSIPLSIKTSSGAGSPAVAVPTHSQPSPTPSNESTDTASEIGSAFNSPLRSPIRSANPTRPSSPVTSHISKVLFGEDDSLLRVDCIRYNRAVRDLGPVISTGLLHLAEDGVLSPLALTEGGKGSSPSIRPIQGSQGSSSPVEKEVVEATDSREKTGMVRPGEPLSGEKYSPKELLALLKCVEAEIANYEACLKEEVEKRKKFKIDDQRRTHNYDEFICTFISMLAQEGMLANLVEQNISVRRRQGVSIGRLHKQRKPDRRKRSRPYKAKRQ
D1 allo mod: D1 dopamine receptor (human) allosteric modulation; AID 641; HEK293 D1, CRE-luciferase, dopamine EC30 potentiation; actives deviate in either direction; 58,000 tested, 5.9% active; P21728; B-score at 10 µM;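 active = luminescence count or its row- and column-corrected plate score outside the 99.7% band of the plate's sample wells, on either side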
DAT uptake mod: modulates human dopamine transporter uptake under cocaine; LLC-PK1 hDAT cells, [14C]-dopamine uptake with cocaine IC80; actives deviate in either direction; Q01959; 110,000 tested, 1.3% active; AID 449768; B-score at 10 µM;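 active = Z score or B-score, a plate-position-corrected score, falls beyond the plate's 99.7% confidence bounds, in either direction; inactive = both scores lie inside the 99.7% bounds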;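 also: scored against the spread of the other compound wells on the same plate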
HEK293 NFkB inh: lowers PMA/ionomycin-induced NF-kB signal in HEK293 cells. inhibition, % at 3 µM. 62,000 tested, 0.21% active. AID 465. HEK-293 NF-kB luciferase reporter, luminescence;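 active = inhibition above the mean of all tested compounds plus 3 SD, cut at about 40% in these data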;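 also: 0% = stimulated DMSO wells and 100% = 10 µM reference inhibitor 5653914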
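Signal: luciferase luminescence; Material: HEK-293 cells with stable firefly luciferase reporter driven by four HIV NF-kB elements; Probe or stimulus: PMA with ionomycin; Replication: tested once; Times: 1 h compound pretreatment, then 16 h stimulation at 37 °C, 5% CO2; Benchmarks: DMSO and 10 µM reference inhibitor; Evaluation: per-plate % inhibition versus controls.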
D1 PAM confirm: confirmation of human D1 dopamine receptor allosteric modulators | shares compounds with D1 allo mod | HEK293 D1 CRE-luciferase, dopamine EC30 potentiation; active compounds read high | luminescence at 10 µM | 2,200 tested, 88% active | AID 642;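 active = luminescence in either of two replicates above the same-plate mean plus 3 SD of the low-dose dopamine control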
D1 no dopamine: activates D1 CRE-luciferase signal without dopamine present | HEK293 D1 CRE-luciferase, luminescence, no dopamine; active compounds read high | shares compounds with D1 allo mod | AID 646 | luminescence at 10 µM | 1,900 tested, 0.8% active; in the data active = luminescence above about 3900
Isoprot counter: alters isoproterenol CRE-luciferase response in HEK293 cells. shares compounds with D1 allo mod. HEK293 D1 CRE-luciferase, isoproterenol EC30 counter-screen. calls only at 10 µM. 2,200 tested, 63% active. AID 647;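 active = luminescence in either replicate above plate mean of wells with a partly effective reference agonist dose plus 3 SD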;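 also: isoproterenol raises cAMP through native beta-adrenoceptor Gs so signal bypasses D1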
* marks the source's active call; other numbers are inactive results; i = inactive; x = no result shown; + = active, no number. Rows were chosen to be rich in hits. Some 7.2% of all compounds tested hit in one or more screens of this group.

SMILES	M1 antagonist	M1 ag	BAP1 inh	D1 allo mod	DAT uptake mod	HEK293 NFkB inh	D1 PAM confirm	D1 no dopamine	Isoprot counter
CC(=O)c1cccc(N2C(=O)c3ccc(Oc4cccc([N+](=O)[O-])c4)cc3C2=O)c1	x	x	i	x	x	x	x	x	x
COC(=O)c1c(NC(=O)Cc2cccs2)sc(C)c1C	-0.743	0.642	x	14.5*	-0.934	6.7	11876*	1564	+
COc1ccc(CCNC(=O)C2CC(=O)N(c3ccccc3)C2)cc1OC (centres undefined)	-0.0454	-0.269	i	2.88*	0.00149	17.7	5376	1464	i
Cc1ccc(C)c(NC(=O)CC(C)Cc2ccc(Cl)cc2)c1 (centres undefined)	x	x	i	x	x	x	x	x	x
COc1ccc(CNc2ccc(S(N)(=O)=O)cc2)c(OC)c1OC	-0.584	0.791	i	5.34*	0.835	1.7	7284*	1472	+
COc1ccc(C2CC(c3ccc(Cl)cc3Cl)Nc3nc(N)nn32)cc1 (centres undefined)	-0.125	-0.804	i	3.09*	1.16	-8.9	6116*	1680	i
CC(=NCc1ccco1)c1c(O)n(C2CCCCC2)c(=O)[nH]c1=O	-0.0539	0.155	i	11.4*	0.384	11.2	14172*	1048	+
O=C(CSc1nccn1-c1ccc(Cl)cc1)Nc1ccc2c(c1)OCO2	-1.55	0.0194	i	-1.27	0.734	7.3	x	x	x
Cc1oc2ccc(OC(=O)c3ccc(Br)cc3)cc2c1C(=O)OC(C)C	x	x	i	x	x	x	x	x	x
O=C1c2ccccc2C(Nc2ccc3c(c2)OCO3)N1Cc1ccc2c(c1)OCO2 (centres undefined)	-0.078	1.09	i	4.12*	-0.0314	21.0	9888*	1436	+
CCCOC(=O)C1=C(C)N(C)C(=O)NC1c1ccc(O)c(OC)c1 (centres undefined)	x	x	i	x	x	x	x	x	x
CSc1ccc(-c2nc(CSCC(=O)N3CCOCC3)c(C)o2)cc1	0.322	-2.59	i	26.3*	-0.408	6.2	5664	1536	i
Cc1cc(C)n(-c2nc3ccccc3nc2N2CCN(S(=O)(=O)c3ccc(F)c(C)c3)CC2)n1	0.0948	-1.43	x	0.144	-0.0701	16.4	x	x	x
COc1ccc(-c2[nH]nc3c2C(c2ccoc2)C(C#N)=C(N)O3)cc1 (centres undefined)	x	x	x	x	-0.532	x	x	x	x
COc1ccc(-c2cnc(N)nc2-c2ccc(OC)cc2O)cc1	0.108	0.536	i	14*	0.742	16.3	16148*	x	+
O=C1NC(=S)N(c2ccccc2)C(=O)C1C(c1ccc([N+](=O)[O-])cc1)C1C(=O)NC(=S)N(c2ccccc2)C1=O (centres undefined)	x	x	i	x	x	x	x	x	x
Cc1cccc(-c2cc3nc4c(c(N5CCCC(O)C5)n3n2)CCC4)c1 (centres undefined)	-0.428	0.0501	i	8.44*	3.4*	7.2	18448*	1604	+
COc1ccc(CN(Cc2nc3ccccc3c(=O)[nH]2)C(=O)NC2CCCCC2)cc1	-0.0902	-0.156	i	1.17	1.12	13.0	x	x	x
COc1ccc(CNC(=O)c2nn3c(c2Br)NC(c2cccs2)CC3C(F)(F)F)cc1 (centres undefined)	x	x	i	x	x	x	x	x	x
COc1nc(NS(=O)(=O)c2ccc(C)cc2)nc(C)c1Br	x	x	i	x	x	x	x	x	x
Cc1nn2c3ccccc3nc2c2ccccc12	-0.669	1.13	i	x	-0.397	13.9	x	x	x
CCc1ccc(C(=O)Nc2ccc(Cl)cn2)cc1	x	x	i	x	x	x	x	x	x
CC1=C(C(=O)OCc2ccccc2)C(c2cccs2)C2=C(CCCC2=O)N1 (centres undefined)	x	x	i	x	x	x	x	x	x
CC(C)(O)C12CC3CC(CC(C3)C1)C2	x	x	i	x	x	x	x	x	x
CCNC(=S)NNC(=O)c1cc(-c2ccc(OCC)cc2)nc2ccccc12	x	x	x	x	-0.000122	x	x	x	x
SMILES	M1 antagonist	M1 ag	BAP1 inh	D1 allo mod	DAT uptake mod	HEK293 NFkB inh	D1 PAM confirm	D1 no dopamine	Isoprot counter
c1ccc(-c2nc3nonc3nc2-c2ccccc2)cc1	-1.9	-0.325	i	6.77*	x	24.4	6860*	1656	i
Cc1ccc(OCC(O)CN2CCN(c3ccccc3)CC2)cc1C (centres undefined)	x	x	i	x	x	x	x	x	x
CCc1cccc(C)c1NC(=O)CSc1nnnn1-c1ccc(C(=O)OC)cc1	x	x	i	x	x	x	x	x	x
O=C1CC(c2ccc(Cl)cc2)CC2=C1C(c1cccc([N+](=O)[O-])c1)Nc1ccccc1N2 (centres undefined)	x	x	i	x	x	x	x	x	x
Cc1ccccc1S(=O)(=O)Cc1ccc(C(=O)N2CC(C)CC(C)C2)o1 (centres undefined)	0.00806	-0.89	i	-0.0182	-0.449	19.5	x	x	x
C=C(C)COc1ccc2oc(C)c(C(=O)OCCOC)c2c1	-0.44	-0.288	i	0.451	-0.254	8.1	x	x	x
O=S(=O)(Nc1cccnc1)c1ccc(Cl)cc1	x	x	x	x	-0.419	x	x	x	x
Oc1ccc(N=Cc2c(O)ccc3ccccc23)cc1-c1nc2ccccc2s1	x	x	i	x	x	x	x	x	x
COc1cccc(C2c3c(oc4ccc(F)cc4c3=O)C(=O)N2CCCN2CCOCC2)c1 (centres undefined)	0.0762	0.491	i	3.76*	x	-9.9	6980	1496	i
Cc1ccc(-c2[nH]nc3c2C(c2ccoc2)C(C#N)=C(N)O3)cc1C (centres undefined)	0.754	-0.274	i	10.7*	-0.485	-0.3	18284*	1340	+
Cc1ccc(N(Cc2ccco2)C(=O)c2cccc(S(=O)(=O)N(C)C)c2)cc1	0.953	-0.156	i	2.96*	-0.954	7.5	11896*	1544	+
COc1ccc(-c2ccc(=O)n(CC(=O)Nc3nnc(C(C)C)s3)n2)cc1OC	x	x	x	x	-0.179	x	x	x	x
COc1ccc(CNC(=O)c2c(O)c3cccc4c3n(c2=O)CCC4)cc1OC	0.854	1.32	i	6.25*	-0.125	-10.9	10888*	1696	+
COC(=O)C1=CNC=C(C(=O)OC)C1c1ccc(C)s1	x	x	i	x	x	x	x	x	x
CCCCCOC(=O)C1=C(C)NC2=C(C(=O)CCC2)C1c1ccccc1OC(C)C (centres undefined)	x	x	i	x	x	x	x	x	x
Cc1cccc(-c2nnc3n2N=C(c2ccccc2)CS3)c1	0.371	0.157	i	15.5*	0.436	x	3880	1728	+
CC(C)Cn1c(=O)c2c(c3ccccc31)OC(C)C(=O)N2 (centres undefined)	-0.746	-0.31	i	4.16*	-0.788	5.6	7512*	1516	i
CCn1cc(C(=O)OCC(=O)NCc2ccc3c(c2)OCO3)c(=O)c2ccc(C)nc21	-1.29	0.563	i	2.72*	1.38	7.8	8368*	1576	+
COc1ccc(C(=O)Nc2ccccn2)cc1	x	x	x	x	0.019	x	x	x	x
CCOc1ccc(S(=O)(=O)Nc2ccc3c(c2)OCO3)c2cccnc12	-0.0313	0.253	i	4.77*	-0.0125	4.3	9784*	1612	+
N#Cc1c(N)sc2c1CCCCCC2	0.475	-0.866	i	5.85*	-0.0972	7.6	13464*	1508	i

Bioassay records (PubChem)
